Assay results from publication PMC12318077 (Scientific Reports, 2025).

Columns and labels:
Cytotoxicity assay = format: cell-based; settings: human, 5% suspension of human blood erythrocytes
In short: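 Test compound (25–426 µM) incubated with a 5% suspension of human blood erythrocytes at 37 °C for 3 h. 0.1% DMSO served as the negative control and 0.5% Triton X-100 as the positive control. Samples were spun at 1000 × g for 10 min, and released hemoglobin was read at 576 nm. Percent hemolysis was calculated and CC50 derived by linear interpolation. Triplicates, mean ± SD.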

L. tropica promastigotes = experiment: Promastigotes proliferation assessment by MTT assay; format: cell-based, Leishmania tropica; settings: for IC50: 48 h

Compound | CC50 at 3 h (Cytotoxicity assay) [µM] | IC50 (L. tropica promastigotes; Leishmania tropica) [µM] | SI index (IC50/CC50 µM) (L. tropica promastigotes; ratio of hemolysis CC50 and L. tropica IC50) | IC50 (L. tropica promastigotes; L. tropica promastigotes, MTT, dose range 25–426 µM) [µM]
CCCCN1CN(CC(=O)O)CSC1=S [BG, 2-(5-Butyl-6-thioxo-1,3,5-thiadiazinan-3-yl) acetic acid] | 376 | – | – | –
C[C@@H]1[C@H](O)[C@@H](C)/C=C/C=C/C=C/C=C/C=C/C=C/C=C/[C@H](O[C@@H]2O[C@H](C)[C@@H](O)[C@H](N)[C@@H]2O)C[C@@H]2O[C@](O)(C[C@@H](O)C[C@@H](O)[C@H](O)CC[C@@H](O)C[C@@H](O)CC(=O)O[C@H]1C)C[C@H](O)[C@H]2C(=O)O [Amp-B, Amphotericin B, reference compound] | – | 15.7 | 0.18 | –
5,5′,5″-(nitrilotris(ethane-2,1-diyl))tris(3-(4-ethylphenyl)-1,3,5-thiadiazinane-2-thione) [Compound T24] | – | – | – | 26.9
CCCN1CN(CC(=O)O)CSC1=S [PG, 2-(5-propyl-6-thioxo-1,3,5-thiadiazinan-3-yl)acetic acid] | 402 | 82.8 | – | –
Cc1cc(C)c(N2CSC(=S)N(CCN(CCN3CN(c4c(C)cc(C)cc4C)CSC3=S)CCN3CN(c4c(C)cc(C)cc4C)CSC3=S)C2)c(C)c1 [Compound T25, 3,3′,3″-(nitrilotris(ethane-2,1-diyl))tris(5-mesityl-1,3,5-thiadiazinane-2-thione)] | 89.7 | 27.7 | – | –
